Results from PMC9583317 (ACS Omega, 2022).
Numbered stars: 1 amine (or outer) side, 2 acyl side, 3 side chain; on linkers, the order of the positions; unused ones are H or OH. Square brackets hold non-standard residues; d marks the D form. Peptide text beside a SMILES is read from it. X1 = O=C(C(=Cc1ccccc1)N[*:1])[*:2]

How the values were obtained:
Red blood cells (RBCs) = experiment: In vitro hemolysis; type: cell-based; settings: human RBC suspension, 39 to 773 μM, 37 °C, 3 h, absorbance 540 nm
In short: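 Human blood collected in 10% citrate-phosphate-dextrose. RBCs pelleted at 1500g, 10 min, 25 °C, and washed 3–5 times in PBS. A 10% (v/v) packed-RBC suspension was mixed 1:1 with peptide nanoparticles (39–773 μM) or the siRNA nanocomplex (70–280 nM). Incubated 3 h at 37 °C, then re-spun. Released hemoglobin read in supernatant at 540 nm. PBS and 0.2% Triton X-100 served as controls.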

trypsin = experiment: Proteolytic stability with trypsin; type: in vitro ADME; settings: 6 h, room temperature
In short: (§1)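 Self-assembled peptide nanoparticles were exposed to proteinase K or trypsin for 6 h at room temperature with constant low-rpm stirring. Degradation was assessed by reverse-phase HPLC on a C-18 column. Morphological change of enzyme-treated particles was imaged by TEM.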

Proteinase K = Proteinase K (Parengyodontium album, UniProt P06873); experiment: Proteolytic stability with proteinase K; type: in vitro ADME; settings: 6 h, room temperature
In short: as §1

[1] = ref [31]; cited from earlier work

Proteinase K, sequence (P06873 106-384): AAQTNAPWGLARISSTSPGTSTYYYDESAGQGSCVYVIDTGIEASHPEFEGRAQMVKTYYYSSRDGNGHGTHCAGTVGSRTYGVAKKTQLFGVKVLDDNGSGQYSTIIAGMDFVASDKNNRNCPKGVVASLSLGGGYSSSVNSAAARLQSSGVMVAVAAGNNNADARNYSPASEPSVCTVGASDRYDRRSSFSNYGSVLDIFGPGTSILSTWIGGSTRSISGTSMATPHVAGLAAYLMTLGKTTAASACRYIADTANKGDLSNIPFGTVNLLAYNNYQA

Row | Compound | hemolysis (Red blood cells (RBCs)) | stability to trypsin compared with natural analogue RFRGD (trypsin; RP-HPLC C-18, RFRGD NPs in PBS (Fig S2b)) | morphological change after trypsin (TEM) (trypsin; TEM) | proteolytic stability to trypsin (RP-HPLC) (trypsin; constant stirring, RP-HPLC C-18) | morphological change after proteinase K (TEM) (Proteinase K) | size of nanospheres [1]
1 | N=C(N)NCCC[C@H](NC(=O)C(=Cc1ccccc1)NC(=O)[C@@H](N)CCCNC(=N)N)C(=O)NCC(=O)N[C@@H](CC(=O)O)C(N)=O [RΔFRGD] (H-R[X1]RGD-NH2) | less than 5% | significantly more stable | no changes in morphological structures | observable degradation | no changes in morphological structures | 
2 | arginine-α,β-dehydrophenylalanine [RΔF] |  |  |  |  |  | 60–80 nm
